Like-named read-outs stand apart in the source and are kept apart here. Values belong to the compound of their own block, whether it stands above or below them.
Experiments:
[1] = human plasma, topical sunscreen, ref Matta et al., 2020, cited from earlier work
[2] = Cross filtration; type: in vitro ADME; settings: both, human, pooled human plasma
Summary of the method: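 Modified cross-ultrafiltration: 10 µM test compound in pooled mixed-gender human plasma, 60 min at 37°C, n = 3, then ultrafiltered beside blank plasma. Each retentate was mixed into the partner filtrate and the regenerated samples analysed by LC-MS/MS. Warfarin 10 µM was positive control. Stability was checked at 60 min against non-incubated control. Recovery-corrected mean PPB from filtrate; Fup = 100 − PPB.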

[3] = Metabolic stability in primary human hepatocytes in suspension; type: in vitro ADME; settings: human, cryopreserved human hepatocytes in suspension (5 donor pool)
Summary of the method: (§1)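 Cryopreserved human hepatocytes (5-donor pool, 0.8 × 10^6 cells/ml) in Williams E medium (25 mM HEPES, 2 mM L-glutamine) were incubated with test compound at 0.1, 1 and 10 µM, 37°C, n = 3. Sampled at 0, 15, 60, 90, 180 and 240 min; solvent ≤0.5% DMSO or 1% ACN. Heat-inactivated hepatocytes were the negative control. Parent loss was measured by LC-MS. CLint = −k·V (k, slope of log concentration vs time; V, incubation volume/cell number).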

[4] = test system: human hepatocytes; test: as above; type: in vitro ADME; settings: human suspension hepatocytes; compared with Naloxone
Summary of the method: as §1

[5] = Blood partitioning assay for Rbp; type: in vitro ADME; settings: both, human
Summary of the method: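 Fresh pooled mixed-gender human whole blood (lithium heparin) and reference plasma centrifuged from the same blood were each incubated with 5 µM test compound at 37°C, n = 3. Reactions were stopped at 0 and 60 min. Rbp was derived by LC-MS/MS from test compound concentration in control plasma versus whole-blood supernatant. Chlorthalidone 5 µM served as positive control.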

[6] = PBK population simulation of plasma concentrations; parameters: species or system human
Summary of the method: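 GastroPlus population simulations reproduced the clinical designs. Lotion or non-aerosol spray, 2 mg/cm2 over 75% body surface, once at 0 h on day 1 and 4 times daily at 2-h intervals on days 2–4 (mixed multiple-dose profile). Alternatively, a 4% formulation over 90% body surface, about 22 mg/kg bw, in 3 male and 3 female subjects. Simulated-mean/observed-mean ratios for Cmax and AUC0−t; 10th–90th percentiles generated.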

[7] = Ex vivo skin penetration study of radiolabeled OMC; type: in vitro ADME; settings: human skin; for Dermal delivery (Epidermis + Dermis + Receptor fluid), 14C-OMC / Dermis, distribution of 14C-OMC / Epidermis, distribution of 14C-OMC / Receptor fluid, distribution of 14C-OMC / Skin excess, distribution of 14C-OMC / Total recovery, 14C-OMC / Total strips (1–20), distribution of 14C-OMC: mean
Summary of the method: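 Dermatomed skin, 350–450 µm, in flow-through diffusion cells (1 cm2 area), unoccluded, surface at 32°C ± 1°C. Receptor fluid (5% w/w BSA, 0.9% NaCl) flowed at 1.5 ml/h and was collected hourly. Runs ended at 30 min, 1, 2, 4, 8 h (n = 5) or 24 h (n = 12). Up to 20 tape strips; epidermis heat-separated from dermis; compartments counted by scintillation. Dermal delivery = epidermis + dermis + receptor fluid.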

[8] = Skin absorption parameters; parameters: species or system human; settings: Fitted; for Vehicle/water partition coefficient: vehicle/formulation specific
Summary of the method: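 A skin model in GastroPlus TCAT started from in silico predicted values for the vehicle, stratum corneum, epidermis and dermis. Its diffusivities and partition coefficients were fitted to skin penetration data: receptor-fluid time course where available, plus skin wash and layer distribution. Parameters were adjusted to minimise model–data difference and then used in the human dermal model. Vehicle/water partitioning is formulation-specific.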

[9] = Scaling of in vitro CLint to in vivo CLint and CLliver; parameters: species or system human; settings: scaled from the mean in vitro CLint
Summary of the method: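 Mean in vitro hepatocyte CLint was scaled to in vivo CLint (l/h) using a scaling factor: million cells per gram of liver × grams of liver weight. In vivo CLint was then converted to hepatic clearance with two variations of the well-stirred liver model.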

[10] = human plasma, dermal, ref Schauer et al., 2006, cited from earlier work
[11] = pig skin, 24 h, skin surface washed at 8 h; mean; ref Sasson et al. (2009); cited from earlier work
[12] = ref Shand, 1976; cited from earlier work

fraction unbound at 60 min, 10 µM [2]: 0.0004 | hepatocyte CLint [3]: 43.3 µL/min/1e6 cells | hepatocyte CLint at 10 µM [3]: 43.3 µL/min/1e6 cells | depletion in suspension hepatocytes [4]: medium to fast depletion | blood plasma ratio at 60 min, 5 µM [5]: 0.73 | AUC0 − t Fold Difference (Simulated Mean/Observed Mean) ([6]; Day 1): 1.5 | Cmax Fold Difference (Simulated Mean/Observed Mean) ([6]; Day 1): 1.5 | AUC0 − t Fold Difference (Simulated Mean/Observed Mean) ([6]; Day 4): 2.7 | Cmax Fold Difference (Simulated Mean/Observed Mean) ([6]; Day 4): 1.3 | dermal delivered fraction of the applied dose ([7]; all the conditions (30 min to 24 h), target dose 200 µg/cm^2): less than 0.5% | Dermal delivery (Epidermis + Dermis + Receptor fluid), 14C-OMC ([7]; terminated at 30 min): 0.10% | Dermis, distribution of 14C-OMC ([7]; terminated at 30 min): 0.004% | Epidermis, distribution of 14C-OMC ([7]; terminated at 30 min): 0.07% | Receptor fluid, distribution of 14C-OMC ([7]; terminated at 30 min): 0.02% | Skin excess, distribution of 14C-OMC ([7]; terminated at 30 min): 91.04% | Total recovery, 14C-OMC ([7]; terminated at 30 min): 91.65% | Total strips (1–20), distribution of 14C-OMC ([7]; terminated at 30 min): 0.51% | Dermal delivery (Epidermis + Dermis + Receptor fluid), 14C-OMC ([7]; terminated at 1 h): 0.06% | Dermis, distribution of 14C-OMC ([7]; terminated at 1 h): 0.01% | Epidermis, distribution of 14C-OMC ([7]; terminated at 1 h): 0.04% | Receptor fluid, distribution of 14C-OMC ([7]; terminated at 1 h): 0.003% | Skin excess, distribution of 14C-OMC ([7]; terminated at 1 h): 112.02% | Total recovery, 14C-OMC ([7]; terminated at 1 h): 112.38% | Total strips (1–20), distribution of 14C-OMC ([7]; terminated at 1 h): 0.30% | Dermal delivery (Epidermis + Dermis + Receptor fluid), 14C-OMC ([7]; terminated at 2 h): 0.11% | Dermis, distribution of 14C-OMC ([7]; terminated at 2 h): 0.005% | Epidermis, distribution of 14C-OMC ([7]; terminated at 2 h): 0.06% | Receptor fluid, distribution of 14C-OMC ([7]; terminated at 2 h): 0.04% | Skin excess, distribution of 14C-OMC ([7]; terminated at 2 h): 89.22% | Total recovery, 14C-OMC ([7]; terminated at 2 h): 90.06% | Total strips (1–20), distribution of 14C-OMC ([7]; terminated at 2 h): 0.73% | Dermal delivery (Epidermis + Dermis + Receptor fluid), 14C-OMC ([7]; terminated at 4 h): 0.12% | Dermis, distribution of 14C-OMC ([7]; terminated at 4 h): 0.01% | Epidermis, distribution of 14C-OMC ([7]; terminated at 4 h): 0.05% | Receptor fluid, distribution of 14C-OMC ([7]; terminated at 4 h): 0.06% | Skin excess, distribution of 14C-OMC ([7]; terminated at 4 h): 100.26% | Total recovery, 14C-OMC ([7]; terminated at 4 h): 100.75% | Total strips (1–20), distribution of 14C-OMC ([7]; terminated at 4 h): 0.37% | Dermal delivery (Epidermis + Dermis + Receptor fluid), 14C-OMC ([7]; terminated at 8 h): 0.20% | Dermis, distribution of 14C-OMC ([7]; terminated at 8 h): 0.01% | Epidermis, distribution of 14C-OMC ([7]; terminated at 8 h): 0.10% | Receptor fluid, distribution of 14C-OMC ([7]; terminated at 8 h): 0.09% | Skin excess, distribution of 14C-OMC ([7]; terminated at 8 h): 113.76% | Total recovery, 14C-OMC ([7]; terminated at 8 h): 114.46% | Total strips (1–20), distribution of 14C-OMC ([7]; terminated at 8 h): 0.50% | Dermal delivery (Epidermis + Dermis + Receptor fluid), 14C-OMC ([7]; terminated at 24 h): 0.28% | Dermis, distribution of 14C-OMC ([7]; terminated at 24 h): 0.02% | Epidermis, distribution of 14C-OMC ([7]; terminated at 24 h): 0.21% | Receptor fluid, distribution of 14C-OMC ([7]; terminated at 24 h): 0.06% | Skin excess, distribution of 14C-OMC ([7]; terminated at 24 h): 100.26% | Total recovery, 14C-OMC ([7]; terminated at 24 h): 100.96% | Total strips (1–20), distribution of 14C-OMC ([7]; terminated at 24 h): 0.41% | Dermis diffusivity [8]: 1.0E−07 cm^2/s | Dermis/water partition coefficient [8]: 7.0E−01 | Epidermis diffusivity [8]: 3.0E−08 cm^2/s | Epidermis/water partition coefficient [8]: 2.0E+01 | Stratum corneum diffusivity [8]: 2.0E−10 cm^2/s | Stratum corneum/water partition coefficient [8]: 4.5E+02 | Vehicle diffusivity [8]: 7.0E−12 cm^2/s | Vehicle/water partition coefficient [8]: 1.5E+05 | In vivo CLint scaled [9]: 312.0 l/h/kg liver
Structure (SMILES): CCCCC(CC)COC(=O)C=Cc1ccc(OC)cc1 (stereo not shown) [OMC, octyl methoxycinnamate]
Observed AUC0 − t, Geometric mean ([1]; Day 1): 21.6 ng·h/mL | Observed AUC0 − t, Range ([1]; Day 1): 2.7 to 57.7 ng·h/mL | Observed Cmax, Range ([1]; Day 1): 0.6 to 5 ng/mL | Observed AUC0 − t, Geometric mean ([1]; Day 4): 103.4 ng·h/mL | Observed AUC0 − t, Range ([1]; Day 4): 45.1 to 213.5 ng·h/mL | Observed Cmax, Range ([1]; Day 4): 2.6 to 30.6 ng/mL

fraction unbound at 60 min, 10 µM [2]: 0.0004 | hepatocyte CLint [3]: 30 µL/min/1e6 cells | hepatocyte CLint at 0.1 µM [3]: 34 µL/min/1e6 cells | hepatocyte CLint at 1 µM [3]: 32.2 µL/min/1e6 cells | hepatocyte CLint at 10 µM [3]: 23.8 µL/min/1e6 cells | depletion in suspension hepatocytes [4]: medium to fast depletion | blood plasma ratio at 60 min, 5 µM [5]: 0.88 | AUC0 − t Fold Difference (Simulated Mean/Observed Mean) ([6]; Female): 0.8 | Cmax Fold Difference (Simulated Mean/Observed Mean) ([6]; Female): 0.9 | AUC0 − t Fold Difference (Simulated Mean/Observed Mean) ([6]; Male): 0.6 | Cmax Fold Difference (Simulated Mean/Observed Mean) ([6]; Male): 0.6 | Dermis diffusivity [8]: 3.0E−08 cm^2/s | Dermis/water partition coefficient [8]: 2.0E+00 | Epidermis/water partition coefficient [8]: 1.0E+02 | Stratum corneum diffusivity [8]: 6.1E−11 cm^2/s | Stratum corneum/water partition coefficient [8]: 1.0E+03 | Vehicle diffusivity [8]: 7.8E−06 cm^2/s | Vehicle/water partition coefficient [8]: 4.0E+04 | In vivo CLint scaled [9]: 216 l/h/kg liver
Structure (SMILES): Cc1ccc(/C=C2/C(=O)C3(C)CCC2C3(C)C)cc1 (stereo not shown) [4-MBC, 4-methylbenzylidene camphor]
Observed AUC0 − t, Geometric mean ([10]; Female): 485.6 ng·h/mL | Observed Cmax, Range ([10]; Female): 19.8 to 31.2 ng/mL | Observed AUC0 − t, Geometric mean ([10]; Male): 987.9 ng·h/mL | Observed Cmax, Range ([10]; Male): 19.8 to 83.9 ng/mL | Dermal delivery (Epidermis + dermis + receptor fluid), 4-MBC [11]: 3.17% | Epidermis + Dermis, distribution of 4-MBC [11]: 2.9% | Receptor fluid, distribution of 4-MBC [11]: 0.25% | Skin excess, distribution of 4-MBC [11]: 4.5% | Total recovery, 4-MBC [11]: 87.8% | Total strips (1–40), distribution of 4-MBC [11]: 80.1%

Structure (SMILES): CC(C)NCC(O)COc1cccc2ccccc12 (stereo not shown) [propranolol]
bound to plasma [12]: 90%–95

Source: PMC10613959 (Toxicological Sciences, 2023)
